Assay results pooled from the literature.
Protocols differ between the studies behind these lines.
Target: Inhibitor of nuclear factor kappa-B kinase subunit beta (IKBKB, Homo sapiens, UniProt O14920)

O=C(O)[C@H]1[C@H](Cn2nnc3ccccc3c2=O)CC[C@@H]1C(=O)c1ccc(OCCC2CCOCC2)cc1
remaining binding (cell-free assay, competition with immobilised ligand; 1 µM): 100%

CC(C)(C)C(=O)c1sc(NC2CCCCC2)nc1N
remaining activity (enzyme activity, inhibitor; 10 µM): 99%

C[C@@H]1CN(c2cc(-c3nn(C)c4ccc(OC5(C)CC5)cc34)ncn2)C[C@H](C)O1
remaining binding (cell-free assay, competition with immobilised ligand; 1 µM): 76%

Cn1c2c(c3ccc(Cl)c(Cl)c31)C(C#N)C1(CCOCC1)NC2=O (stereo not shown)
ΔTm (thermal stability, DSF; 10 µM): -0.4 °C

CCN(CC)c1ccc(C2=NNC(=O)CC2C)cc1[N+](=O)[O-] (stereo not shown)
remaining activity (enzyme activity, inhibitor; 10 µM): 97%

CN(C)C1CCN(CC#Cc2nn(C3CCCC3)c3nc(NCc4ccccc4)ncc23)C1 (stereo not shown)
inhibition (enzyme activity, inhibitor, FRET; 1 µM): 1%

CCCCN(CCCC)C(=O)CN1C[C@@H](c2cc(OC)c3c(c2)OCO3)[C@H](C(=O)O)[C@H]1CC(C)(C)CCC
remaining binding (cell-free assay, competition with immobilised ligand; 1 µM): 100%

O=c1cc(-c2cccc3c2Sc2ccccc2S3)oc(N2CCOCC2)c1
remaining activity (enzyme activity, inhibitor; 0.5 µM): 101%

Cc1ccc(C(=O)NCc2ccsc2)cc1C#Cc1cn(C(C)C)c2ncnc(N)c12
activity vs control (enzyme activity, inhibitor; 1 µM): 108%

CCN(CC)CCNC(=O)c1c(C)[nH]c(/C=C2\C(=O)Nc3ccc(Cl)cc32)c1C
remaining activity (enzyme activity, inhibitor; 0.5 µM): 101%

FC(F)(F)Oc1cccc(-c2cnc3ccc(-c4ccncc4)nn23)c1
activity vs control (enzyme activity, inhibitor, radiometric; 5 µM): 84%

Cc1ccc(Nc2nccc(N(C)c3ccc4c(C)n(C)nc4c3)n2)cc1S(N)(=O)=O
inhibition (enzyme activity, inhibitor; 10 µM): 17%

CCC(=O)N[C@@H]1CC[C@H](C(=O)N(C)c2ccc(-c3nc4ccccc4o3)cc2)C1
remaining binding (cell-free assay, competition with immobilised ligand; 1 µM): 100%

CC(C)(C)c1nc2c(s1)c1nc(N)ncc1c1ccc(NS(=O)(=O)c3c(F)cccc3F)c(F)c12
remaining activity (enzyme activity, inhibitor, radiometric; 1 µM): 79%

CCCCNc1ncc2c(-c3ccc(F)cc3)nn(C[C@H]3CC[C@H](N)CC3)c2n1
inhibition (target engagement in cells, inhibitor, chemoproteomics; 20 mM): -14.9%

Cn1c2c(c3ccc(Cl)c(Cl)c31)C(C#N)C(C)(C)NC2=O (stereo not shown)
ΔTm (thermal stability, DSF; 10 µM): -0.4 °C

CC1=C(C#N)[C@@H](c2ccc3[nH]nc(C)c3c2)C(C#N)=C(c2ccc(Cl)cc2)N1
remaining binding (cell-free assay, competition with immobilised ligand; 1 µM): 100%

CNC(=O)c1cc(Oc2ccc(NC(=O)Nc3ccc(Cl)c(C(F)(F)F)c3)cc2)ccn1
inhibition (enzyme activity, inhibitor; 10 µM): -26%

Oc1cccc(-c2nc(N3CCOCC3)c3oc4ncccc4c3n2)c1
remaining activity (enzyme activity, inhibitor; 10 µM): 74%

O=c1c2ccccc2[nH]c(=S)n1CCN1CCC(=C(c2ccc(F)cc2)c2ccc(F)cc2)CC1
remaining activity (enzyme activity, inhibitor; 0.5 µM): 99.5%

Cn1c2c(c3ccc(Cl)c(Cl)c31)C(C#N)C1(CCNCC1)NC2=O (racemic)
ΔTm (thermal stability, DSF; 10 µM): 0.6 °C

N#CC1(c2ccccn2)CCN(Cc2cc(C(=O)N3CCCC3)c(=O)n3ccccc23)CC1
remaining binding (cell-free assay, competition with immobilised ligand; 1 µM): 99%

CCN1CCC2(CC1)NC(=O)c1c(c3ccc(Cl)c(Cl)c3n1C)C2C#N (racemic)
ΔTm (thermal stability, DSF; 10 µM): 0 °C

Cc1sc(C(=O)NC2COC2)cc1-n1cc(NC(=O)Nc2c(F)cccc2Cl)cn1
remaining activity (enzyme activity, inhibitor; 10 µM): 86.8%

FC(F)c1nc2ccccc2n1-c1nc(N2CCOCC2)nc(N2CCOCC2)n1
remaining activity (enzyme activity, inhibitor; 10 µM): 94%

CCN(CC)CCNC(=O)c1c(C)[nH]c(/C=C2\C(=O)Nc3ccc(F)cc32)c1C
inhibition (enzyme activity, inhibitor; 10 µM): 9%

Nc1ncnc2occ(-c3ccc(NC(=O)Nc4cc(C(F)(F)F)ccc4F)cc3)c12
remaining activity (enzyme activity, inhibitor; 20 µM): 0.55%

COc1cc(Nc2cnc(C#N)c(O[C@H](C)CN(C)C)n2)ncc1-c1cnn(C)c1
remaining activity (enzyme activity, inhibitor, radiometric; 10 µM): 86%

Cc1cnc(NC2CCOCC2)nc1-n1cnc(C(=O)NC(CN)c2cc(F)cc(Cl)c2)c1 (stereo not shown)
remaining activity (enzyme activity, inhibitor, radiometric; 1 µM): 100%

C=CC(=O)Nc1cc(Nc2nccc(Nc3cc(Cl)c(F)cc3C(C)(C)O)n2)c(OC)cc1N1CC[C@@H](N(C)C)C1
inhibition (enzyme activity, inhibitor; 1 µM): -5%

CCCOc1ccc(OC)c(F)c1C(=O)c1ccc(C(=O)N[C@@H]2CNC[C@H]2NC(=O)c2ccc3[nH]ncc3c2)cc1
remaining activity (enzyme activity, inhibitor; 10 µM): 62%

Cn1c2c(Cl)c(Cl)ccc2c2cn[nH]c(=O)c21
ΔTm (thermal stability, DSF; 10 µM): -0.1 °C

COc1cc2ncnc(Nc3ccc(Oc4ccccc4)c(C)c3C)c2cc1OC
inhibition (enzyme activity, inhibitor; 1 µM): 3%

O=C1NC(=O)c2cc(Nc3ccc(F)cc3)c(Nc3ccc(F)cc3)cc21
remaining signal (cell-free assay; 0.5 µM): 95.6%

Nc1nc(Nc2ccccc2)sc1C(=O)c1c(F)cccc1F
remaining activity (enzyme activity, inhibitor; 10 µM): 82%

Clc1ccc(Nc2nnc(Cc3ccncc3)c3ccccc23)cc1
remaining signal (cell-free assay; 0.5 µM): 85.6%

NS(=O)(=O)c1cc(NC(=O)Cc2ccccc2)ccc1Oc1cccc(Cl)c1
remaining binding (cell-free assay, competition with immobilised ligand; 1 µM): 91%

Cc1ccc(NC(=O)c2ccc(C)c(C(F)(F)F)c2)cc1C#Cc1nn(C2CCC(O)CC2)c2ncnc(N)c12 (stereo not shown)
remaining signal (cell-free assay; 10 µM): 33%

CCS(=O)(=O)c1cc2cc(C[C@@](O)(CC(C)(C)c3ccc(F)cc3C(N)=O)C(F)(F)F)[nH]c2cn1
remaining binding (cell-free assay, competition with immobilised ligand; 1 µM): 83%

CS(=O)(=O)Nc1cccc(-c2csc(NC(=O)CSc3nc4nccnc4c(=O)n3CCc3ccccc3)n2)c1
inhibition (enzyme activity, inhibitor; 10 µM): 4%
